For data set [1], the target named is T1, Polyunsaturated fatty acid 5-lipoxygenase (Homo sapiens) (UniProt P09917).
T1 sequence (whole entry): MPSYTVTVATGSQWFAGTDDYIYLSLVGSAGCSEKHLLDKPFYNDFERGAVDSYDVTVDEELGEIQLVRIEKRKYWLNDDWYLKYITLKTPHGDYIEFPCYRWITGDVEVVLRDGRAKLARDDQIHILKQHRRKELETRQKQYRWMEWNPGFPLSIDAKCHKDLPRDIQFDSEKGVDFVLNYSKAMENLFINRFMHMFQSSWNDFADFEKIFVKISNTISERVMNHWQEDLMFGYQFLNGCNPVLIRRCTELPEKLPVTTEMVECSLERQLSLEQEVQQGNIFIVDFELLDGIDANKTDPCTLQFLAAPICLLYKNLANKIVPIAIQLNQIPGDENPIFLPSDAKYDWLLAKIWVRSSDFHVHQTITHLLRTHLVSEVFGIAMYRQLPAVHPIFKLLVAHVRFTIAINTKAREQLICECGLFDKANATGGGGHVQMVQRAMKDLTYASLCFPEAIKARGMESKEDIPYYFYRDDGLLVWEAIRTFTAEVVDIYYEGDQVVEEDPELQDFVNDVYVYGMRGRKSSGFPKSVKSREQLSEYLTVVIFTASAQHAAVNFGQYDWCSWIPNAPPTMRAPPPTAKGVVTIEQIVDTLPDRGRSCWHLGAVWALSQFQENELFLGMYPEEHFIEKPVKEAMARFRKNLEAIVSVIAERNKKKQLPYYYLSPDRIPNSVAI
Briefly: Inhibition of human recombinant 5-lipoxygenase expressed in Escherichia coli BL21 assessed as enzyme product formation measured up to 30 uM in presence of 13(S)-HpODE. The method, boiled down:
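Human 5-LO expressed in E. coli BL21 (pT3-5LO), affinity-purified and used at once. 0.5 µg enzyme in 1 ml PBS/EDTA with 1 mM ATP preincubated with compound 5–10 min at 4 °C, then warmed 30 s at 37 °C. Reaction started with 2 mM CaCl₂ and AA (routinely 20 µM), with or without 1 µM 13(S)-HpODE. Run 10 min at 37 °C, stopped with ice-cold methanol, products analysed by HPLC. Washout: 10-fold dilution (10 to 1 µM).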

The test system of data set [2] is A549. As to the kind of experiment: Cytotoxicity against human A549 cells assessed as cell viability at 10 uM after 16 hrs by MTT assay. It counts as cell-based. To be noted: a549, 5 h, in the assay text read “5 hrs” for “16 hrs”. In short, it runs like this: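 A549 cells plated at 4 × 10⁴ cells per well, incubated 16 h at 37 °C, 5% CO₂, then exposed to 10 µM compound or DMSO (≤0.3% final) for 5 h. MTT added for 4 h, formazan solubilized with SDS in 20 mM HCl, absorbance at 595 nm read relative to vehicle-treated cells.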
A general note: Tetrazolium dyes change colour on reduction, which living cells bring about.

Data set [3] deals with T2, Prostaglandin E synthase (Homo sapiens, UniProt O14684).
T2 sequence (O14684 whole entry): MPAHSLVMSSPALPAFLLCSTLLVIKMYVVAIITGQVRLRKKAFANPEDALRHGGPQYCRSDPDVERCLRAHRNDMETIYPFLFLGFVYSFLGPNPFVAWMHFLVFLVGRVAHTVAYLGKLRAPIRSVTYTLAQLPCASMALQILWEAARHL
As to the kind of experiment: Inhibition of mPGES-1 in human IL-1beta-stimulated A549 cell microsomes assessed as reduction of PGE2 formation from PGH2 after 15 mins. Also on record: species or system Microsome. In short, it runs like this:
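Microsomes from A549 cells stimulated 72 h with IL-1β (1 ng/ml), diluted to 50 µg/ml in 0.1 M potassium phosphate pH 7.4 with 2.5 mM glutathione. Preincubated with compound (1% DMSO final) 15 min at 4 °C. Reaction started with 20 µM PGH₂, run 1 min at 4 °C, stopped with FeCl₂/citric acid containing 11β-PGE₂; PGE₂ quantified. Mean of n = 3–5.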

Activity calls are given as the source filed them. No cut-off for these calls is given here.

As usually defined, the IC50 is the concentration that inhibits the measured activity by half. With `CCCCC(Sc1ccc(OCCCOc2ccc(-c3ccccc3)cc2)cc1)C(=O)O` (stereo not drawn), the inhibition entry in data set [1] is “Active”. The Activity result in data set [2] is reported as “Non-toxic”. Moreover, in data set [3], the IC50 amounted to 2200 nM.

The values are drawn from ChEMBL document CHEMBL1777776, “Identification of 2-mercaptohexanoic acids as dual inhibitors of 5-lipoxygenase and microsomal prostaglandin E₂ synthase-1” (Bioorg Med Chem, 2011).
